Results: ChEMBL document CHEMBL1145023, “Homology modeling of rat and human cytochrome P450 2D (CYP2D) isoforms and computational rationalization of experimental ligand-binding specificities” (J Med Chem, 2003)

How the values were obtained:
Format in all cases: ADME
Cytochrome P450 2D3 = target: T1, Cytochrome P450 2D3 (Rattus norvegicus, UniProt P12938); test: Inhibition of MAMC O-dealkylation mediated by rat Cytochrome P450 2D3 expressed in Saccharomyces cerevisiae
T1 sequence (P12938 whole entry): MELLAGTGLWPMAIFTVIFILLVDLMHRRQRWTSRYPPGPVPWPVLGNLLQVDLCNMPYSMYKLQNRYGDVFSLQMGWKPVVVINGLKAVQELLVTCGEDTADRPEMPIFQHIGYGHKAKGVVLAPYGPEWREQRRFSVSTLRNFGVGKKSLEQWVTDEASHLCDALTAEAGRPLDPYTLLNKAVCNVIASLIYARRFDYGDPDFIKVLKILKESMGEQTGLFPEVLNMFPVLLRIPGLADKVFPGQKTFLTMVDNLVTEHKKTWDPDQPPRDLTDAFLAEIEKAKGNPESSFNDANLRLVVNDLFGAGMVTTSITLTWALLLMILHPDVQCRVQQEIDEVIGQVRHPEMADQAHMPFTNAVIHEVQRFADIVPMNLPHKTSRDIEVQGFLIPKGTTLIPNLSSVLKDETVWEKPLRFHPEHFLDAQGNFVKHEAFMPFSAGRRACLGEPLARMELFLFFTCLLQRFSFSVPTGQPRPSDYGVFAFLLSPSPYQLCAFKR
How it was run: (§1)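 Rat CYP2D isozymes are singly expressed in S. cerevisiae and used as microsomes in 100 mM phosphate, pH 7.4, at 37 °C. MAMC is 100 μM final, with or without varying inhibitor, after a 5 min preincubation. NADPH-regenerating system is added to start the reaction.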

Cytochrome P450 2D1 = target: T2, Cytochrome P450 2D1 (Rattus norvegicus, UniProt P10633); test: Inhibition of MAMC O-dealkylation mediated by rat Cytochrome P450 2D1 expressed in Saccharomyces cerevisiae
T2 sequence (P10633 whole entry): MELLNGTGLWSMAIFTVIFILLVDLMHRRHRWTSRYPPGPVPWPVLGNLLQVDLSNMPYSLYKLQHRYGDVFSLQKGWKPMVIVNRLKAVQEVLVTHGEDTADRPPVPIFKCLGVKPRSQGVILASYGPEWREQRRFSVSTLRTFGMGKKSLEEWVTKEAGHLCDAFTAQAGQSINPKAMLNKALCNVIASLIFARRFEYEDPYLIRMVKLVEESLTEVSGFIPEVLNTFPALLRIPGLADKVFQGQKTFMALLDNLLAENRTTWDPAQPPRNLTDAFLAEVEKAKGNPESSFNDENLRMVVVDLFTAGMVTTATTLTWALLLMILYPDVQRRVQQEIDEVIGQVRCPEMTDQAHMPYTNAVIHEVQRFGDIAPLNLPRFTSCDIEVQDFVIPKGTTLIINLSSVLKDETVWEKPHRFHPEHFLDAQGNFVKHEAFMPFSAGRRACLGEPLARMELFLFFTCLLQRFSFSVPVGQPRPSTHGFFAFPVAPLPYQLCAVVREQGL
How it was run: as §1, with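 “°C. Enzyme concentrations are 52.0 nM (2D1), 3.1 nM (2D2), 3.6 nM (2D3) and 21.9 nM (2D4).” for “°C.”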

Cytochrome P450 2D26 = target: T3, Cytochrome P450 2D26 (Rattus norvegicus, UniProt P10634); test: Inhibition of MAMC O-dealkylation mediated by rat Cytochrome P450 2D2 expressed in Saccharomyces cerevisiae; how it was run: as §1
T3 sequence (P10634 whole entry): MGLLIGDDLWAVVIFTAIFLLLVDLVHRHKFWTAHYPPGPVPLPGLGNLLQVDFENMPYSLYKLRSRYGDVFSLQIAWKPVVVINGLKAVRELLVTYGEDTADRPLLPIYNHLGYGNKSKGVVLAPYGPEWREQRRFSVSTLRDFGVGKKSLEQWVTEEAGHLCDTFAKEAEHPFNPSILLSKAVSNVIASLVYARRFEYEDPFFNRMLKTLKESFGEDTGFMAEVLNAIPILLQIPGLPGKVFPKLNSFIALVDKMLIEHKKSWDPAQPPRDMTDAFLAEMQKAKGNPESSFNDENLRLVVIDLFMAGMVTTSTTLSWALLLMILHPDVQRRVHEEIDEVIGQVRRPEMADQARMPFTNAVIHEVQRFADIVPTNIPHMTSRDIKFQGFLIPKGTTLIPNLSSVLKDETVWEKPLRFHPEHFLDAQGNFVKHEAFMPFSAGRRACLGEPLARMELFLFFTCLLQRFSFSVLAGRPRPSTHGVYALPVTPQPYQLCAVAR

Cytochrome P450 2D4 = target: T4, Cytochrome P450 2D4 (Rattus norvegicus, UniProt Q64680); test: Inhibition of MAMC O-dealkylation mediated by rat Cytochrome P450 2D4 expressed in Saccharomyces cerevisiae; how it was run: as §1
T4 sequence (Q64680 whole entry): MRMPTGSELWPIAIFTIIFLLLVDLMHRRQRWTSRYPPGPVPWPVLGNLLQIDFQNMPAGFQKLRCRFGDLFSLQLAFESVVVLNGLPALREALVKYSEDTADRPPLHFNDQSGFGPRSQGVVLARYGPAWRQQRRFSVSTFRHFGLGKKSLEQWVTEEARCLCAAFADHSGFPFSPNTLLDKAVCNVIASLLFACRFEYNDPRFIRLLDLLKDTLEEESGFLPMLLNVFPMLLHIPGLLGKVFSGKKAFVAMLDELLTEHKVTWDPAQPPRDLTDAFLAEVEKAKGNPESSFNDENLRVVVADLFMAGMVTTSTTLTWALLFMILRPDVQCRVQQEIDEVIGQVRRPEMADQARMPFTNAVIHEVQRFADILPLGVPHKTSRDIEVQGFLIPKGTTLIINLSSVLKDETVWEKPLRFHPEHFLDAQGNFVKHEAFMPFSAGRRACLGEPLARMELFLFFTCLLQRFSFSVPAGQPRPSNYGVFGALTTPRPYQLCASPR

Cytochrome P450 2D6 = Cytochrome P450 2D6 (Homo sapiens, UniProt P10635); test: Inhibition of MAMC O-dealkylation mediated by human Cytochrome P450 2D6 expressed in human lymphoblastoid cell line
Sequence of Cytochrome P450 2D6 (P10635 whole entry): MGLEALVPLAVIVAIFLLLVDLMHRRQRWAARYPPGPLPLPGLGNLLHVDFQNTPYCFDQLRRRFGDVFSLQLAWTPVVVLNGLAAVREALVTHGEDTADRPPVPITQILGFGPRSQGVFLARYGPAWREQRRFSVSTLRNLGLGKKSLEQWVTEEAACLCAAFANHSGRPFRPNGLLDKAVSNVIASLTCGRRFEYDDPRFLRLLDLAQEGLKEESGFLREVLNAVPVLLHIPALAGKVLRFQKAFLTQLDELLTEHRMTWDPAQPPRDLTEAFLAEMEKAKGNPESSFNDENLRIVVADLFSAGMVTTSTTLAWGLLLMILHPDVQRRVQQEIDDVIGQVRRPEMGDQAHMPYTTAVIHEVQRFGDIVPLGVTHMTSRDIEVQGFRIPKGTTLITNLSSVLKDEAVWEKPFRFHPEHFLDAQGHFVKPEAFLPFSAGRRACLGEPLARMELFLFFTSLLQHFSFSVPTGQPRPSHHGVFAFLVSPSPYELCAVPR
How it was run: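 Human CYP2D6 (1 nM) competition run as a microplate-reader fluorescence assay. MAMC is the substrate at 10 μM final, with and without a range of inhibitor concentrations. IC50 is obtained by nonlinear least-squares one-site competition fitting.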

Row | SMILES | IC50 (Cytochrome P450 2D3) | IC50 (Cytochrome P450 2D1) | IC50 (Cytochrome P450 2D26) | IC50 (Cytochrome P450 2D4) | IC50 (Cytochrome P450 2D6)
1 | CC(C)NC[C@@H](O)COc1cccc2ccccc12 [DEXPROPRANOLOL] | 155 µM | 182 µM | 0.42 µM | 117 µM | 
2 | N=C(N)N1CCc2ccccc2C1 [DEBRISOQUIN] | 1750 µM | 529 µM | 107 µM | 747 µM | 23.8 µM
3 | CNCCC=C1c2ccccc2CCc2ccccc21 [NORTRIPTYLINE] | 14.2 µM | 204 µM | 1.9 µM | 19.3 µM | 2.3 µM
4 | [H]/N=C(/N)N/C(=N/[H])NCCc1ccccc1 [PHENFORMIN] | 1930 µM |  | 45.4 µM | 833 µM | 27 µM
5 | C=C[C@H]1C[N@@]2CC[C@H]1C[C@H]2[C@H](O)c1ccnc2ccc(OC)cc12 [QUININE] | 12 µM | 46.5 µM |  | 1.7 µM | 
6 | COc1ccc2c3c1O[C@H]1[C@@H](O)C=C[C@H]4[C@@H](C2)N(C)CC[C@@]341 [CODEINE] | 4090 µM | 1320 µM | 238 µM | 2220 µM | 
7 | CC(C)NC[C@H](O)COc1cccc2ccccc12 [LEVOPROPRANOLOL] | 172 µM | 571 µM | 0.35 µM | 133 µM | 
8 | COc1ccc2c(CN(C)C)cc(=O)oc2c1 | 862 µM | 329 µM | 307 µM | 1180 µM | 74.2 µM
9 | C=C[C@H]1C[N@@]2CC[C@H]1C[C@@H]2[C@@H](O)c1ccnc2ccc(OC)cc12 [QUINIDINE] | 26.9 µM | 19.9 µM |  | 47.2 µM | 
10 | COc1ccc2c(c1)[C@]13CCCC[C@@H]1[C@H](C2)N(C)CC3 [DEXTROMETHORPHAN] | 18.6 µM | 264 µM | 5.6 µM | 136 µM | 1.8 µM
